Measured values published in ChEMBL document CHEMBL2439950, “Arylamino methylene bisphosphonate derivatives as bone seeking matrix metalloproteinase inhibitors” (Bioorg Med Chem, 2013).

Legend:
[1] = tested on: Hydroxyapatite; experiment: Binding affinity to bone mineral hydroxyapatite assessed as adsorbed level at 100 uM after 2 hrs by UV-spectrophotometric analysis
Summary of the method: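 Duplicate 5 ml aliquots of 100 μM bisphosphonic acid in 50 mM Tris-HCl pH 7.5, stirred with 4 mg hydroxyapatite at 37 °C for 2 h. After centrifugation (10 min, 8000 rpm) and 0.22 μm filtration, supernatant absorbance was quantified against calibration lines.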

[2] = Cytotoxicity against mouse J774A1 cells assessed as cell viability at 100 uM after 48 hrs by MTT assay; format: functional; details: J774.A1, 48 h, read-out: Activity
Summary of the method: (§1)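 J774 A.1 cells were grown in DMEM and HepG2 in MEM, each with 10% FBS, penicillin, streptomycin and 2 mM L-glutamine, at 37 °C in 5% CO2. Seeded at 1-5·10^4 cells/well with half-log diluted compounds, 1% DMSO final, for 48 h. MTT was added to 0.5 mg/mL final for 3-4 h, solubilized in 50% DMSO/50% EtOH, and read at 570 nm. Background came from Triton X-100 lysed wells, and viability was taken relative to untreated controls.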

[3] = biological target: 72 kDa type IV collagenase (Homo sapiens, UniProt P08253); experiment: Inhibition of APMA-activated recombinant human MMP2 using Mca-Pro-Leu-Gly-Leu-Dpa-Ala-Arg-NH2 as substrate incubated for 30 mins prior to substrate addition measured after 2 to 4 hrs by fluorometric assay
Summary of the method: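 Human pro-MMP-2 was activated with 2 mM APMA for 1 h at 37 °C. Enzyme and inhibitor (six concentrations, 0.1 nM–100 μM) were preincubated 30 min at 25 °C in Tris-HCl pH 7.5 buffer with NaCl, CaCl2, ZnCl2, Brij-35 and 1% DMSO. Substrate was added to 2.5 μM final, run 2–4 h at 37 °C, and stopped with 3% acetic acid. Fluorescence read at ex 340/em 405 nm, in triplicate; IC50 from percent inhibition versus no-inhibitor controls.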

[4] = biological target: Matrix metalloproteinase-9 (Homo sapiens, UniProt P14780); experiment: Inhibition of MMP9 catalytic domain (unknown origin) using Mca-Pro-Leu-Gly-Leu-Dpa-Ala-Arg-NH2 as substrate incubated for 30 mins prior to substrate addition measured after 2 to 4 hrs by fluorometric assay
Summary of the method: (§2)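 Catalytic domains of MMP-8, MMP-9 or MMP-14 were preincubated 30 min at 25 °C with inhibitor (six concentrations, 0.1 nM–100 μM) in 50 mM Tris-HCl pH 7.5, 200 mM NaCl, 1 mM CaCl2, 1 μM ZnCl2, 0.05% Brij-35, 1% DMSO. Substrate was added to 2.5 μM final for 2–4 h at 37 °C, then acetic acid stop. Fluorescence read at 340/405 nm, in triplicate; IC50 fitted from percent inhibition.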

[5] = biological target: Neutrophil collagenase (Homo sapiens, UniProt P22894); experiment: Inhibition of MMP8 catalytic domain (unknown origin) using Mca-Pro-Leu-Gly-Leu-Dpa-Ala-Arg-NH2 as substrate incubated for 30 mins prior to substrate addition measured after 2 to 4 hrs by fluorometric assay; summary of the method: as §2
[6] = biological target: Matrix metalloproteinase-14 (Homo sapiens, UniProt P50281); experiment: Inhibition of MMP14 catalytic domain (unknown origin) using Mca-Pro-Leu-Gly-Leu-Dpa-Ala-Arg-NH2 as substrate incubated for 30 mins prior to substrate addition measured after 2 to 4 hrs by fluorometric assay; summary of the method: as §2
[7] = Cytotoxicity against human HepG2 cells assessed as cell viability at 100 uM after 48 hrs by MTT assay; format: cell-based; details: read-out: Activity; summary of the method: as §1

Neutrophil collagenase, sequence (P22894 whole entry, the tested form may be a part): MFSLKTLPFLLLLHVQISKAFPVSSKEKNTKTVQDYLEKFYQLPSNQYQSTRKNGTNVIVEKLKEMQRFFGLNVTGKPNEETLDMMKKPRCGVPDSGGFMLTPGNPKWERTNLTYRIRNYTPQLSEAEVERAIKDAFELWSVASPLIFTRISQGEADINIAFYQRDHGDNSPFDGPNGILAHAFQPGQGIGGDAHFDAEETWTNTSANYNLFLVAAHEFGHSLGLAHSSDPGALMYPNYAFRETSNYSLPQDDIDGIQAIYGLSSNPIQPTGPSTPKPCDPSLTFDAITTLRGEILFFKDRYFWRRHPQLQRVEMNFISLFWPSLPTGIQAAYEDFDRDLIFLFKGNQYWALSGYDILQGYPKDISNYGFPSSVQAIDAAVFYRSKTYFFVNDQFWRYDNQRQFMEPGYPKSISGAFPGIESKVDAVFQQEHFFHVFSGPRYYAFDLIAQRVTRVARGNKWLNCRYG
Matrix metalloproteinase-9, sequence (P14780 whole entry, the tested form may be a part): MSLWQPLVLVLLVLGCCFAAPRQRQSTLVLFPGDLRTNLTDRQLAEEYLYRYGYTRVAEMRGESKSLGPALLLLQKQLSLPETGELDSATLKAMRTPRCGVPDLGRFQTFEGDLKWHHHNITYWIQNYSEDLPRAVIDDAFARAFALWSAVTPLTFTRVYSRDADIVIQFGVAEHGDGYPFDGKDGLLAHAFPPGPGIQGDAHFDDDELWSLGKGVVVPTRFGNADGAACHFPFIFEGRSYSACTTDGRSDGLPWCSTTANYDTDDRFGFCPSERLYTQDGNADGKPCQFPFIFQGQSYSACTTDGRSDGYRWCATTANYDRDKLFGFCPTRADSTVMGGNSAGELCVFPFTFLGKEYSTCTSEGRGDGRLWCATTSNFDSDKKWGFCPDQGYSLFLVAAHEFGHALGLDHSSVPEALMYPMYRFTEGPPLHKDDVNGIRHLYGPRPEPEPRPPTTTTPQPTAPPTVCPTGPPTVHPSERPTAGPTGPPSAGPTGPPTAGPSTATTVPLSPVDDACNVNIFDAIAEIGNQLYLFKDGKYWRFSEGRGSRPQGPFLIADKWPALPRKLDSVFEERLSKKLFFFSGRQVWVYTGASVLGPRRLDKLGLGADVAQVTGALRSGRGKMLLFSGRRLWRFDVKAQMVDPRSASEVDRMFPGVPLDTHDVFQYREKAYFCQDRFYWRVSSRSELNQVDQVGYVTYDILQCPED
72 kDa type IV collagenase, sequence (P08253 whole entry): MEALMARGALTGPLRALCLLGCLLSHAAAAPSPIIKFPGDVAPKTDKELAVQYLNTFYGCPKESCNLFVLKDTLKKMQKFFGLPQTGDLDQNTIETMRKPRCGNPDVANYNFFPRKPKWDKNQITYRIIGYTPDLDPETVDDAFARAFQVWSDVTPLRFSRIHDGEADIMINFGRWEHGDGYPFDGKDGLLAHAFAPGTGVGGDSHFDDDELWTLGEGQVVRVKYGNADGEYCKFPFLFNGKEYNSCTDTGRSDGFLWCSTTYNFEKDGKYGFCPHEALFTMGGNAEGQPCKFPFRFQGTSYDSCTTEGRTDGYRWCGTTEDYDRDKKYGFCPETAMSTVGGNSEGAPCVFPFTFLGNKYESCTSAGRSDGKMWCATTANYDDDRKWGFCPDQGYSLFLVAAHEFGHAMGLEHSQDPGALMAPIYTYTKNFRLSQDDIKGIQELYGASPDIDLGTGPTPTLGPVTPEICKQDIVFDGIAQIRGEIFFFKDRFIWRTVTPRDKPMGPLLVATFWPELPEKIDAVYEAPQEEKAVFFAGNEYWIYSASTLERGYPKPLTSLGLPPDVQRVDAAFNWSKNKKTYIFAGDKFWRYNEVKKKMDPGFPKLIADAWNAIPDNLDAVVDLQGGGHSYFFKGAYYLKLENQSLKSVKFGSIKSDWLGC

Structure (SMILES) | Activity [1] [%] | viability at 100 µM [2] [%] | IC50 [3] [µM] | IC50 [4] [µM] | IC50 [5] [µM] | IC50 [6] [µM] | viability at 48 h, 100 µM [7] [%]
O=P(O)(O)C(Nc1ccc(F)cc1)P(=O)(O)O | 61.2 | 80.4 | 28.2 | > 100 | > 100 | > 100 | 94
Cc1ccc(NC(P(=O)(O)O)P(=O)(O)O)cc1 [(P-TOLYLAMINO)METHYLENEDIPHOSPHONIC ACID] | 23.9 | 83 | > 100 | > 100 | 36 | > 100 | 104
O=P(O)(O)C(Nc1cccc(F)c1)P(=O)(O)O | 63.6 | 84 | 42 | > 100 | > 100 | > 100 | 70
O=P(O)(O)C(Nc1cccc(-c2ccccc2)c1)P(=O)(O)O | 66.4 | 49 | > 100 | > 100 | 52 | 40 | 102
O=P(O)(O)C(Nc1ccc(Cl)c(Cl)c1)P(=O)(O)O [3,4-DICHLOROPHENYLAMINOMETHYLENEBISPHOSPHONIC ACID] | 53.5 | 81 | > 100 | > 100 | 25.5 | 20 | 98
O=P(O)(O)C(Nc1ccc(C(F)(F)F)cc1)P(=O)(O)O | 42.5 | 53 | 15 | > 100 | > 100 | > 100 | 100
N#Cc1ccc(NC(P(=O)(O)O)P(=O)(O)O)cc1 | 76 | 86 | 36 | > 100 | > 100 | > 100 | 77
O=P(O)(O)C(Nc1cccc2ccccc12)P(=O)(O)O | 51.6 | 33 | 6.4 | 6 | 61 | 69 | 98
O=P(O)(O)C(Nc1cccc(Br)c1)P(=O)(O)O | 70.1 | 72 | 37.4 | > 100 | > 100 | > 100 | 67
O=P(O)(O)C(Nc1ccc(O)cc1)P(=O)(O)O | 88 | 19.5 | 6.6 | > 100 | > 100 | > 100 | 101
O=P(O)(O)C(Nc1ccc(Cl)cc1Cl)P(=O)(O)O [2,4-DICHLOROPHENYLAMINOMETHYLENEBISPHOSPHONIC ACID] | 56.8 | 59 | > 100 | > 100 | > 100 | > 100 | 73
O=P(O)(O)C(O)(Cn1ccnc1)P(=O)(O)O [ZOLEDRONIC ACID] |  |  | 7 | 52 | 17.6 | 12.6 | 
O=P(O)(O)C(Nc1ccc(Oc2ccccc2)cc1)P(=O)(O)O | 66.2 | 44 | 2.8 | > 100 | 44 | 43 | 105
O=P(O)(O)C(Nc1cccc(C(F)(F)F)c1)P(=O)(O)O | 50.3 | 62 | 20.8 | > 100 | > 100 | > 100 | 83
O=[N+]([O-])c1ccc(NC(P(=O)(O)O)P(=O)(O)O)cc1 | 76 | 76 | 20 | 20 | 15 | 26 | 84
O=P(O)(O)C(Nc1ccccc1)P(=O)(O)O [(PHENYLAMINO)METHYLENEDIPHOSPHONIC ACID] | 58 | 68 | > 100 | > 100 | > 100 | > 100 | 96
O=P(O)(O)C(Sc1ccc(Cl)cc1)P(=O)(O)O [TILUDRONIC ACID] | 51.5 | 14 | 7.2 | > 100 | 32 | 30.5 | 61
O=P(O)(O)C(Nc1ccc(Cl)cc1)P(=O)(O)O [(4-CHLOROPHENYLAMINO)METHYLENEDIPHOSPHONIC ACID] | 64.2 | 86 | > 100 | > 100 | > 100 | > 100 | 97
O=[N+]([O-])c1cccc(NC(P(=O)(O)O)P(=O)(O)O)c1 [(3-NITROPHENYLAMINO)METHYLENEDIPHOSPHONIC ACID] | 57.8 | 54 | 15.5 | > 100 | > 100 | > 100 | 83
O=P(O)(O)C(Nc1ccc(Br)cc1)P(=O)(O)O | 49 | 81 | 6 | 30 | 2.4 | 3.9 | 94
O=P(O)(O)C(Nc1ccc(Oc2ccc(Br)cc2)cc1)P(=O)(O)O | 60.7 | 15.3 | 2.8 | 87 | 43 | 49.5 | 90
O=[N+]([O-])c1cc(NC(P(=O)(O)O)P(=O)(O)O)ccc1F | 66.2 | 69 | 25 | > 100 | > 100 | > 100 | 69
O=P(O)(O)C(Nc1ccc(-c2ccccc2)cc1)P(=O)(O)O | 60 | 36 | > 100 | > 100 | 30 | 33.5 | 88
O=P(O)(O)C(Nc1ccc(Oc2ccc(Cl)cc2)cc1)P(=O)(O)O | 52.1 | 73 | 2.1 | 55 | 39.9 | 76 | 87
